The text below walks through data of ChEMBL document CHEMBL1139058, “Synthesis, in vitro and in silico evaluation of l-tyrosine containing PPARalpha/gamma dual agonists” (2007).

The target of test [1] is T1, Peroxisome proliferator-activated receptor alpha (Homo sapiens) (UniProt Q07869).
T1 sequence (whole entry): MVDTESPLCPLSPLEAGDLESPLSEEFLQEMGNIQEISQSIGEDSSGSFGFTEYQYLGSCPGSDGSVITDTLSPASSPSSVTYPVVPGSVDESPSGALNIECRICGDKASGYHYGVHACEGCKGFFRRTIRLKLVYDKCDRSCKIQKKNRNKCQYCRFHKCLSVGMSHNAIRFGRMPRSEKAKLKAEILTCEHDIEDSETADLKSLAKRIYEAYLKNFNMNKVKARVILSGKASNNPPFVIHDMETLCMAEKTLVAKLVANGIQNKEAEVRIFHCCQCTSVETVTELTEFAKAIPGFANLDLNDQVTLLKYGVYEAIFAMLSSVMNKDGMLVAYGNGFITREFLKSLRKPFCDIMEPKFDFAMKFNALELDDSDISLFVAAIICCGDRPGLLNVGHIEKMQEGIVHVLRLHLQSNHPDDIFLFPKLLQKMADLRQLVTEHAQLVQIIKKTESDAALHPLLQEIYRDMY
Put plainly: Agonist activity at human PPARalpha in HEK293T cells at 50 uM by GAL4 transactivation assay relative to WY-14643. The test is classed as functional, cell-based. Particulars: HEK-293T. A digest of the protocol: (§1)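 HEK 293T cells grown in DMEM-10% FBS at 37 °C, 5% CO2, then plated at 50–60% confluence in DMEM with 10% delipidated FBS one day before Superfect transfection. Reagent removed after 3 h. At 42 h post-transfection, cells moved to phenol red-free DMEM-DFBS and treated 18 h with compound or vehicle. Cells lysed, luciferase measured, expressed as fold activation over untreated cells.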

Test [2] can be described thus: Agonist activity at human PPARgamma 1 in HEK293T cells at 50 uM by GAL4 transactivation assay relative to rosiglitazone. The format is functional, HEK-293T. A digest of the protocol:
as §1

As for `COC(=O)[C@H](Cc1ccc(OCCOc2cccc3[nH]c4ccccc4c23)cc1)NC1=C(C(=O)c2ccccc2)CCCC1`, the Activity in test [1] worked out at 1.4; in test [2], 4.7.

In the case of `C/C(=C/C(=O)c1ccccc1)N[C@@H](Cc1ccc(OCCCOc2cccc3[nH]c4ccccc4c23)cc1)C(=O)O`, the results for the Activity in test [1] and in test [2] were 5.1 and 15.1, respectively.

On to `C/C(=C/C(=O)c1ccccc1)N[C@@H](Cc1ccc(OCCOc2ccc3c(c2)[nH]c2ccccc23)cc1)C(=O)O`, for which the Activity is 2 in test [1] and 4.2 in test [2].

As for `O=C(C1=C(N[C@@H](Cc2ccc(OCCOc3cccc4[nH]c5ccccc5c34)cc2)C(=O)O)CCCC1)c1ccccc1`, the Activity in test [1] is 1.2; in test [2], 11.2.

As for `COC(=O)[C@H](Cc1ccc(OCCn2c3ccccc3c3ccccc32)cc1)N/C(C)=C\C(=O)c1ccccc1`, the Activity was found to be 1.2 in test [1] and 1.9 in test [2].

Turning to `C/C(=C/C(=O)c1ccccc1)N[C@@H](Cc1ccc(OCCOc2cccc3[nH]c4ccccc4c23)cc1)C(=O)O`, the Activity in test [1] is 4.6; in test [2] it was 48.2.

Regarding `C/C(=C/C(=O)c1ccccc1)N[C@@H](Cc1ccc(OCCOc2cc(C(F)(F)F)nc3c(C(F)(F)F)cccc23)cc1)C(=O)O`, the Activity in test [1] turned out to be 1.1; in test [2], 2.3.

Consider `C/C(=C/C(=O)c1ccccc1)N[C@@H](Cc1ccc(OCCOc2ccc(C(=O)c3ccc(Cl)cc3)cc2)cc1)C(=O)O`, for which the Activity in test [1] turned out to be 2.8; in test [2] it was 22.6.

As for `COC(=O)[C@H](Cc1ccc(OCCOc2ccc3c(c2)[nH]c2ccccc23)cc1)N/C(C)=C\C(=O)c1ccccc1`, the Activity in test [1] stood at 1.9; in test [2], 1.8.

Regarding `C/C(=C/C(=O)c1ccccc1)N[C@@H](Cc1ccc(OCCn2c3ccccc3c3ccccc32)cc1)C(=O)O`, the Activity amounted to 1.4 in test [1] and 1.7 in test [2].

Take `O=C(C1=C(N[C@@H](Cc2ccc(OCCn3c4ccccc4c4ccccc43)cc2)C(=O)O)CCCC1)c1ccccc1`: the Activity was 1 in test [1] and 8.4 in test [2].

For the compound `C/C(=C/C(=O)c1ccccc1)N[C@@H](Cc1ccc(OCCc2ccc(C(F)(F)F)cc2)cc1)C(=O)O`, the values for the Activity in test [1] and in test [2] were 0.3 and 0.7, respectively.

Turning to `COC(=O)[C@H](Cc1ccc(OCCn2c3ccccc3c3ccccc32)cc1)NC1=C(C(=O)c2ccccc2)CCCC1`, the Activity in test [1] was 0.5; in test [2] it was 3.
